Measurements from different studies.
Compare with care: the assays were run in different laboratories.
Target: High affinity nerve growth factor receptor (NTRK1, Homo sapiens, UniProt P04629)

`CSc1nc(C)c(-c2ccnc(Nc3ccc(N4CCOCC4)cc3)c2)[nH]1` gave an inhibition of 10.1% (cell-free assay; inhibitor; 10 µM).
For `CC/C(=N\NC(=O)NCc1cccc(O)c1)c1ccc(O)c(C)c1O`, the inhibition was 3.3% (enzyme activity; inhibitor; 0.1 µM).
With `CCN(CC)CCNC(=O)c1c(C)[nH]c(/C=C2\C(=O)Nc3ccc(F)cc32)c1C` the inhibition was 91% (enzyme activity; inhibitor; 0.3 µM).
`CN(C)C1CCN(CC#Cc2nn(C3CCCC3)c3nc(NCc4ccccc4)ncc23)C1` (centres unmarked) gave an inhibition of 6% (enzyme activity; inhibitor; FRET; 0.1 µM).
`CNC(=O)c1cc(Oc2ccc(NC(=O)Nc3ccc(Cl)c(C(F)(F)F)c3)cc2)ccn1` gave an inhibition of 98% (enzyme activity; inhibitor; 10 µM).
For `CN1CCN(CC(=O)Nc2cccc(C(=O)Nc3ccc4[nH]ncc4c3)c2)CC1`, the inhibition was 14.1% (enzyme activity; inhibitor; FRET; 1 µM).
For `COc1cc2ncnc(Nc3ccc(Oc4ccccc4)cc3C)c2cc1OC`, the inhibition was 9% (enzyme activity; inhibitor; 1 µM).
`COc1cc(C)c(Sc2cnc(NC(=O)c3ccc(N4CCN(CCCCCCCNC(=O)COc5cccc6c5C(=O)N(C5CCC(=O)NC5=O)C6=O)CC4)cc3)s2)cc1C(=O)N1CCN(C(C)=O)CC1` (centres unmarked) gave an inhibition of over 90% (binding; 1 µM).
For `O=C(Nc1ccc(Cl)cc1)Nc1cccc(C(=O)Nc2ccc3[nH]ncc3c2)c1`, the inhibition was 55.3% (enzyme activity; inhibitor; FRET; 1 µM).
`CNCc1ccc(-c2cc(-c3nc(-c4ccc(S(=O)(=O)C(C)C)cc4)cnc3N)on2)cc1` gave an inhibition of 32% (enzyme activity; inhibitor; 2 µM).
The inhibition of `O=C(Nc1ccccc1)Nc1cccc(C(=O)Nc2ccc3[nH]ncc3c2)c1` is reported as 33.2% (enzyme activity; inhibitor; FRET; 1 µM).
The inhibition of `CNC(=O)c1ccccc1Nc1cc(Nc2ccc(N3CCOCC3)cc2OC)ncc1C(F)(F)F` is reported as over 50% (enzyme activity; inhibitor; 1 µM).
With `Cc1ccc(Nc2nccc(N(C)c3ccc4c(C)n(C)nc4c3)n2)cc1S(N)(=O)=O` the inhibition was 16% (enzyme activity; inhibitor; 0.3 µM).
For `O=C(Nc1cccc(C(=O)Nc2ccc3[nH]ncc3c2)c1)Nc1cccc(C(F)(F)F)c1`, the inhibition was 67.4% (enzyme activity; inhibitor; FRET; 1 µM).
